Test results: ChEMBL document CHEMBL5154772, “Biological Investigation of a Water-Soluble Isoginkgetin-Phosphate Analogue, Targeting the Spliceosome with In Vivo Antitumor Activity” (J Med Chem, 2022)
The source made the active and inactive calls. The rule behind the calls is not given here.

What was measured:
Format in all cases: functional, cell-based
U2OS [1] = assay: Antitumor immunity against human U2OS cells assessed as decrease in ATP by measuring reduction in quinacrine green fluorescence intensity at 3 uM pretreated for 24 hrs by live fluorescence microscopic analysis
U2OS [2] = assay: Antitumor immunity against human U2OS cells expressing HMGBI-GFP fusion protein assessed as accumulation HMGBI-GFP fusion protein at 3 uM measured upto 24 hrs by live cell microscopic analysis
U2OS [3] = assay: Antitumor immunity against human U2OS cells expressing CALR-GFP fusion protein assessed as accumulation CALR-GFP fusion protein at 3 uM measured upto 24 hrs by live cell microscopic analysis
MCA-205 = assay: Induction of B3Z T-cell activation cocultured with mouse MCA-205 cells expressing SL8 epitope assessed as increase in intron-derived SL8 antigen presentation at 2 to 10 uM measured after 18 hrs; details: dose 2-10 µM
Method in brief: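 MCA205 cells transfected with YFP-Globin-SL8-intron plasmid (pCDNA3 empty-vector control). 24 h later, treated 18 h. Washed, then 5x10^4 cells co-cultured with 1x10^5 SL8/H-2Kb-specific B3Z CD8+ T-cell hybridoma for 18 h at 37 °C. Cells lysed, β-galactosidase read with 40 µM MUG substrate over 3 h at room temperature. Normalised to unspecific B3Z activation. At least three biological replicates, Student's t-test.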

Row | SMILES | Activity (U2OS [1]) | Activity (U2OS [2]) | Activity (U2OS [3]) | Activity (MCA-205)
1 | O=C1c2c(O)ccc(O)c2C(=O)c2c(NCCNCCO)ccc(NCCNCCO)c21 | Active | Active | Active | –
2 | COc1cc(-c2ccc(=O)[nH]n2)ccc1OC(F)F | – | – | – | Active
